Experimental data pooled from the literature.
Each line is one published result; the experiments were not run side by side.
Observed: enzyme activity
Action: inhibitor
LCK: Tyrosine-protein kinase Lck (LCK, Homo sapiens, UniProt P06239)
LCK phosphorylated: Tyrosine-protein kinase Lck, phosphorylated (LCK, Homo sapiens, UniProt P06239)

CCN(CC)c1ccc(C2=NNC(=O)CC2C)cc1[N+](=O)[O-] (centres unmarked)  remaining activity (LCK; 10 µM): 118%
O=C1Nc2ccc(Cl)cc2C1=Cc1cc(Cl)c(O)c(Cl)c1  remaining activity (LCK; 0.5 µM): 88.2%
CC(C)(C)c1nc(-c2cccc(NS(=O)(=O)c3c(F)cccc3F)c2F)c(-c2ccnc(N)n2)s1  remaining activity (LCK; radiometric; 1 µM): 38%
Nc1nc(NC2CCCCC2)sc1C(=O)c1ccccc1  remaining activity (LCK; 10 µM): 86%
COc1cc(Nc2cnc(C#N)c(O[C@H](C)CN(C)C)n2)ncc1-c1cnn(C)c1  remaining activity (LCK; radiometric; 1 µM): 60%
Cc1[nH]c(/C=C2\C(=O)Nc3ccc(F)cc32)c(C)c1C(=O)N[C@H]1CCN(C(=O)N(C)C)C1  remaining activity (LCK; 1 µM): 42%
O=C(Nc1cnn(-c2csc(C(=O)NC3COC3)c2)c1)Nc1c(F)cccc1Cl  remaining activity (LCK; 5 µM): 94.2%
Cn1c(=O)n(-c2ccc(C(C)(C)C#N)cc2)c2c3cc(-c4cnc5ccccc5c4)ccc3ncc21  remaining activity (LCK; 10 µM): 54%
COc1cc(Cl)c(C(=O)N[C@@H](CN[C@H]2CC[C@@H](N)CC2)Cc2ccc(C#N)cc2)cc1-c1ccc(CN[C@H](C)c2ccc(C)cc2)o1  remaining activity (LCK phosphorylated; 1 µM): 85%
O=c1c2ccccc2[nH]c(=S)n1CCN1CCC(=C(c2ccc(F)cc2)c2ccc(F)cc2)CC1  remaining activity (LCK; 0.5 µM): 99.5%
Cc1sc(C(=O)NC2COC2)cc1-n1cc(NC(=O)Nc2c(F)cccc2Cl)cn1  remaining activity (LCK; 10 µM): 46.5%
COc1cc(Nc2c(C#N)cnc3cc(OCCCN4CCN(C)CC4)c(OC)cc23)c(Cl)cc1Cl  remaining activity (LCK; 0.5 µM): 1.88%
CCCOc1ccc(OC)c(F)c1C(=O)c1ccc(C(=O)N[C@@H]2CNC[C@H]2NC(=O)c2ccc3[nH]ncc3c2)cc1  remaining activity (LCK; 10 µM): 21%
O=c1cc(-c2cccc3c2Sc2ccccc2S3)oc(N2CCOCC2)c1  remaining activity (LCK; 0.5 µM): 98.1%
Nc1ncnc2occ(-c3ccc(NC(=O)Nc4cc(C(F)(F)F)ccc4F)cc3)c12  remaining activity (LCK; 20 µM): 0.1%
C[S+]([O-])c1ccc(-c2nc(-c3ccncc3)c(-c3ccc(F)cc3)[nH]2)cc1 (centres unmarked)  remaining activity (LCK; 0.5 µM): 95%
Cc1ccc(NC(=O)c2ccc(C)c(C(F)(F)F)c2)cc1C#Cc1nn(C2CCC(O)CC2)c2ncnc(N)c12 (centres unmarked)  remaining activity (LCK phosphorylated; 10 µM): 0%
Cc1cnc(NC2CCOCC2)nc1-n1cnc(C(=O)NC(CN)c2cc(F)cc(Cl)c2)c1 (centres unmarked)  remaining activity (LCK; radiometric; 1 µM): 100%
CCN(CC)CCNC(=O)c1c(C)[nH]c(/C=C2\C(=O)Nc3ccc(Cl)cc32)c1C  remaining activity (LCK; 0.5 µM): 11.8%
Cc1ccc(NC(=O)c2ccc(CN3CCN(C)CC3)cc2)cc1Nc1nccc(-c2cncc(-c3oncc3C)c2)n1  remaining activity (LCK; 0.5 µM): ≤ 50%
